Reference: publication PMC6166782 (Science signaling, 2018)
Read-outs that look alike come from different tables or passages of the source.

Columns and labels:
[1] = biological target: fluorescein-labeled NR peptide (F-NR); assay: fluorescence polarisation
pHsp72 [2] = biological target: T1, pHsp72 (Homo sapiens, UniProt P0DMV8, T66S); assay: Isothermal titration calorimetry, nucleotide binding to pHsp72; conditions: ITC; ratio of Kd
Target sequence in this assay (P0DMV8 2-641 T66S): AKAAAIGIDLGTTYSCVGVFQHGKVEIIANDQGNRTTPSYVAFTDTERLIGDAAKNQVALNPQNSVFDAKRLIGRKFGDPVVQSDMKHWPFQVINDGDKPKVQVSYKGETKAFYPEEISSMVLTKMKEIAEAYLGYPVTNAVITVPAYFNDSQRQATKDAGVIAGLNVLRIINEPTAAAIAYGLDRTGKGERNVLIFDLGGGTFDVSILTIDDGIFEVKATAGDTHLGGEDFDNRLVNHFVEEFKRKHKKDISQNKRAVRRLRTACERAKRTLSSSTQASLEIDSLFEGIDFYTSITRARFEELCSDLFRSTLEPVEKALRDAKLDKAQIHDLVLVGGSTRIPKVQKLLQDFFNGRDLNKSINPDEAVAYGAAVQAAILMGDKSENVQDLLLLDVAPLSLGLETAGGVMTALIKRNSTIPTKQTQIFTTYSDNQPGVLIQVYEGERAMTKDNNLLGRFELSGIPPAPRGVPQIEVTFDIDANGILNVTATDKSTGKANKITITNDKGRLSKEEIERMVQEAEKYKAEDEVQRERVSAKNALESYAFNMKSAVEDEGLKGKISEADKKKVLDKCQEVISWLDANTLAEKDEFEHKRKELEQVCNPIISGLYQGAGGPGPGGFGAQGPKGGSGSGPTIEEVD

pHsp72 [3] = assay: Peptide release kinetics in the presence of Hsp110, pHsp72; format: biochemical; conditions: ATP, Hsp110 and unlabeled substrate peptide
Summary of the method: (§1)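 50 μM pS66 or unphosphorylated Hsp72 was equilibrated for several hours at room temperature with 20 nM F-NR and 125 μM ADP in Hepes–KOH pH 7.5 buffer (10 mM MgCl₂, 2 mM DTT). ATP was then added to 2 mM final, with 150 μM unlabelled peptide and 125 μM Hsp110. FP (ex 490/em 535 nm, 25°C) was read every 30 s for 4000 s. koff given as mean ± SEM of six experiments.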

pHsp72 [4] = assay: Kinetics of substrate peptide release, pHsp72; format: biochemical
Summary of the method: (§2)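 50 μM Hsp72 (pS66 or unphosphorylated) was pre-equilibrated at room temperature with F-NR and 125 μM ADP in Hepes–KOH pH 7.5 buffer with 10 mM MgCl₂. ADP state: 40 nM F-NR for over 5 h, then 150 μM unlabelled NR. ATP state: 20 nM F-NR, then 2 mM ATP plus 150 μM unlabelled peptide, read every 30 s for 4000 s (mean ± SEM, five assays). FP at 25°C; koff was fitted.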

spindle assembly = conditions: ref [9]; cited from earlier work
mitotic spindle = conditions: ref [9]; cited from earlier work
[5] = biological target: fluorescein-labeled NR peptide (F-NR); assay: fluorescence polarisation; remark: listed apart in the source
unphosphorylated Hsp72 [6] = biological target: T2, unphosphorylated Hsp72 (Homo sapiens, UniProt P0DMV8); assay: Fluorescence polarization peptide binding, unphosphorylated Hsp72
Summary of the method: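 Unphosphorylated Hsp72 serially diluted in Buffer A (pH 7.5, 10 mM MgCl₂). ADP state: 125 μM ADP plus 20 nM F-NR, several hours at room temperature to equilibrium. ATP state: 2 mM ATP for 2 min, then 20 nM F-NR, read after 10 min. FP at 25°C, ex 490/em 535 nm. Kd from one-site nonlinear fit; ATP Kd divided by ADP Kd.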
Target sequence in this assay (P0DMV8 whole entry): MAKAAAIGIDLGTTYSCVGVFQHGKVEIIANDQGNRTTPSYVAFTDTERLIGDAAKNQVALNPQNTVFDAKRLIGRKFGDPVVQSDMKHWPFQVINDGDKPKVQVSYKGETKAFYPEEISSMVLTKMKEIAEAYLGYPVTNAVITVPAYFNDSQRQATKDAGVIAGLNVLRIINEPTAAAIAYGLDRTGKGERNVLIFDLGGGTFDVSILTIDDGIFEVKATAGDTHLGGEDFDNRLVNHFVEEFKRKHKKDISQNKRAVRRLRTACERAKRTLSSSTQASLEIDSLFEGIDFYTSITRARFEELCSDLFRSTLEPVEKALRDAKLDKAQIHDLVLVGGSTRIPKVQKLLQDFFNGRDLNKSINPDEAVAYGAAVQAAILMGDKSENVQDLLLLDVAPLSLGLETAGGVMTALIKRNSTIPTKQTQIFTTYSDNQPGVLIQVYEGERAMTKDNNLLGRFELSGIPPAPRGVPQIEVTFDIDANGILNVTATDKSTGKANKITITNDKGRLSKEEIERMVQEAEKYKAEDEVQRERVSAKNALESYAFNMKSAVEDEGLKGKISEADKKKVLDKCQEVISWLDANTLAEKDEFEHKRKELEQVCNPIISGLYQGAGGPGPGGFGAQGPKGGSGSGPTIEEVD

unphosphorylated Hsp72 [7] = biological target: T2, unphosphorylated Hsp72; assay: ATP mediated substrate release assay, unphosphorylated Hsp72; format: biochemical; conditions: 100 μM VER-155008, 2 mM ATP; Fig. S7, C to E
Summary of the method: (§3)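 Full-length Hsp72 (unphosphorylated, or pSer66 genetically encoded in E. coli) at 50 μM was equilibrated at room temperature for several hours with 20 nM F-NR or F-ALLQ peptide and 125 μM ADP in Buffer A (Hepes-KOH pH 7.5, 10 mM MgCl₂, 2 mM DTT). ATP was added to 2 mM final, with 100 μM VER-155008 included. FP (ex 490/em 535 nm, 25°C) was read before ATP, then every 30 s for 4000 s.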
Target sequence in this assay (P0DMV8 2-641): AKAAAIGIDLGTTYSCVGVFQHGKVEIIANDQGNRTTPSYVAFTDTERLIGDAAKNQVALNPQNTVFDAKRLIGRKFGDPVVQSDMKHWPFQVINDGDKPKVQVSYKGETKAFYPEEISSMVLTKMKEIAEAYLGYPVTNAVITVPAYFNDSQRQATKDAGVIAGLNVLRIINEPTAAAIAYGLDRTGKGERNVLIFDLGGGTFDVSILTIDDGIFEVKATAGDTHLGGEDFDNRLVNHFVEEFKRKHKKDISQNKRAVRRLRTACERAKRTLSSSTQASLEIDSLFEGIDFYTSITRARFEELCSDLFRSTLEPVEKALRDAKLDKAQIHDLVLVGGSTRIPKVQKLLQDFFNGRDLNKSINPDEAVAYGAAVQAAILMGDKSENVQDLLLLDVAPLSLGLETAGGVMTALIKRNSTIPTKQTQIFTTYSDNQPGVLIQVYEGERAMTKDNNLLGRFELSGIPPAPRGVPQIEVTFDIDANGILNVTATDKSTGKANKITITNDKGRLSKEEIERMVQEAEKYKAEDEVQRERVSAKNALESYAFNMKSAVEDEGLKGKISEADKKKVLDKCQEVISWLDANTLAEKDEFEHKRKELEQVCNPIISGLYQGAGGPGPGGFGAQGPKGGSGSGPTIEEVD

pHsp72 [8] = biological target: T1, pHsp72; assay: ATP mediated substrate release assay, pHsp72; format: biochemical; conditions: 100 μM VER-155008, 2 mM ATP; Fig. S7, C to E; protein form not given
Summary of the method: as §3
Target sequence in this assay (P0DMV8 2-641 T66S): as the sequence (P0DMV8 2-641 T66S) above

[9] = test system: spindle poles, HeLa cells; assay: FRAP of GFP-Hsp72 at spindle poles; format: cell-based; conditions: one spindle pole bleached; average of 4-5 cells from 2 experiments
pHsp72 [10] = biological target: T1, pHsp72; assay: Peptide release kinetics in the presence of Hsp110, pHsp72; format: biochemical; conditions: read-out: koff, ATP, excess of unlabeled peptide, Hsp110
Summary of the method: as §1
Target sequence in this assay (P0DMV8 whole entry T66S): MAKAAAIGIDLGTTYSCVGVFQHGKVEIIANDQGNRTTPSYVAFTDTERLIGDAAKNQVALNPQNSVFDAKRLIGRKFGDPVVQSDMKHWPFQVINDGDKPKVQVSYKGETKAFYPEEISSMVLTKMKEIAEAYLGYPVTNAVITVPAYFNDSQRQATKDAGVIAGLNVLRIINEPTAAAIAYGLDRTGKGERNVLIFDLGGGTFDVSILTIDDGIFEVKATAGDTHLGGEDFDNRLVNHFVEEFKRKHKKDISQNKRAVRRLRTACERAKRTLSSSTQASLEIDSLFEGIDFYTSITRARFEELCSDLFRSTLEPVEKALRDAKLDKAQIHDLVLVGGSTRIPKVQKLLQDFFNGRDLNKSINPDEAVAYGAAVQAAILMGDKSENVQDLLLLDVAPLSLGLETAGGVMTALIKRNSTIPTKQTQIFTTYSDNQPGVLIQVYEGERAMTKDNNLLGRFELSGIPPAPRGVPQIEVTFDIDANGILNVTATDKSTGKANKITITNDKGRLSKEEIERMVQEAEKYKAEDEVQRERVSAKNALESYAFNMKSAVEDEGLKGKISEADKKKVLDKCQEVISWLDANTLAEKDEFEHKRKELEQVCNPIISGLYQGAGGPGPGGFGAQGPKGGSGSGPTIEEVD

unphosphorylated Hsp72 [11] = biological target: T2, unphosphorylated Hsp72; assay: Peptide release kinetics in the presence of Hsp110, unphosphorylated Hsp72; format: biochemical; conditions: read-out: koff, ATP, excess of unlabeled peptide, Hsp110
Summary of the method: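 Unphosphorylated Hsp72 (50 μM) equilibrated for several hours at room temperature with 20 nM F-NR and 125 μM ADP in Buffer A (pH 7.5, 150 mM KCl, 10 mM MgCl₂). Release triggered by 2 mM ATP (final) with 150 μM unlabelled peptide and 125 μM His-tagged, E. coli-expressed Hsp110. FP (ex 490/em 535 nm, 25°C) every 30 s for 4000 s; koff fitted. Mean ± SEM, six experiments.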
Target sequence in this assay (P0DMV8 whole entry): as the sequence (P0DMV8 whole entry) above

pHsp72 [12] = biological target: T1, pHsp72; assay: Kinetics of substrate peptide release, pHsp72; format: biochemical; conditions: pH 7.5, read-out: koff, excess of unlabeled peptide (ADP state)
Summary of the method: as §2
Target sequence in this assay (P0DMV8 whole entry T66S): as the sequence (P0DMV8 whole entry T66S) above

unphosphorylated Hsp72 [13] = biological target: T2, unphosphorylated Hsp72; assay: Kinetics of substrate peptide release, unphosphorylated Hsp72; format: biochemical; conditions: pH 7.5, read-out: koff, excess of unlabeled peptide (ADP state)
Summary of the method: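 Hsp72 (50 μM) preloaded at room temperature with F-NR in 125 μM ADP, Buffer A (25 mM Hepes-KOH pH 7.5, 150 mM KCl, 10 mM MgCl₂, 2 mM DTT). ADP state: 40 nM F-NR, >5 h, then chased with 150 μM unlabelled NR. ATP state: 20 nM F-NR, then 2 mM ATP plus 150 μM unlabelled peptide. FP read over time at 25°C; koff fitted. Mean ± SEM, four (ADP) or five (ATP) runs.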
Target sequence in this assay (P0DMV8 whole entry): as the sequence (P0DMV8 whole entry) above

Chain of Heat shock protein 72 (Hsp72), unphosphorylated, full-length (P0DMV8 whole entry): as above

pSer^66-Hsp72 (pHsp72), full-length, with genetically encoded phosphoserine at position 66 (from UniProt P0DMV8 1-641) (natural protein)
Kd [1]: 27.6 µM

Nc1ncnc2c1ncn2[C@@H]1O[C@H](COP(=O)(O)OP(=O)(O)OP(=O)(O)O)[C@@H](O)[C@H]1O [ATP, adenosine triphosphate]
fold tighter nucleotide binding, pHsp72 vs unphosphorylated Hsp72 (pHsp72 [2]): twice as tightly

pHsp72: full-length Hsp72 with incorporation of pSer^66
fold slower peptide release rate, pHsp72 vs Hsp72, in presence of Hsp110 (pHsp72 [3]): ~ 2.7 fold
times slower peptide release rate, pHsp72 vs unphosphorylated (pHsp72 [4]; ADP state): ~ 1.5 times
times slower peptide release rate, pHsp72 vs unphosphorylated (pHsp72 [4]; ATP state): ~ 8 times

T66A
effect on spindle assembly (spindle assembly): causes defects in spindle assembly
localization to the spindle (mitotic spindle): did not localize to the spindle

Nc1ncnc2c1ncn2[C@@H]1O[C@H](COP(=O)(O)OP(=O)(O)NP(=O)(O)O)[C@@H](O)[C@H]1O [AMP-PNP, adenylyl-imidodiphosphate]
fold tighter nucleotide binding, pHsp72 vs unphosphorylated Hsp72 (pHsp72 [2]): 3.6 fold

Heat shock protein 72 (Hsp72), unphosphorylated, full-length (from UniProt P0DMV8 1-641) (natural protein)
Kd [1]: 157 µM
Kd [5]: 3.95 µM

N#Cc1ccc(COC[C@H]2O[C@@H](n3c(NCc4ccc(Cl)c(Cl)c4)nc4c(N)ncnc43)[C@H](O)[C@@H]2O)cc1 [VER-155008]
effect on binding of peptide substrate (unphosphorylated Hsp72 [6]; 100 μM VER-155008, DMSO control, Fig. S7, form of Hsp72 not stated): did not affect the binding of peptide substrate
fold reduction of ATP substrate release rate (unphosphorylated Hsp72 [7]): ~ 8.6 fold
effect on spindle assembly (spindle assembly): disrupted spindle assembly
increase of ATP-mediated rate of release of substrate peptide (pHsp72 [8]): ~ 2.6

T66E
effect on spindle assembly (spindle assembly): can rescue the defects in spindle assembly due to NEK6 depletion
FRAP recovery [9]: very little recovery

CC(C)C[C@H](NC(=O)[C@H](CCCNC(=N)N)NC(=O)[C@H](CC(N)=O)NC(=O)c1ccc2c(c1)C(=O)OC21c2ccc(O)cc2Oc2cc(O)ccc21)C(=O)N[C@@H](CC(C)C)C(=O)N[C@@H](CC(C)C)C(=O)N[C@H](C(=O)NCC(=O)O)[C@@H](C)O [F-NR]
factor by which ATP weakened peptide interaction vs ADP (unphosphorylated Hsp72 [6]; unphosphorylated Hsp72, ATP vs ADP, ratio of Kd): 40
koff (pHsp72 [10]): 0.0252 ± 0.0017 s⁻¹
koff (unphosphorylated Hsp72 [11]): 0.0673 ± 0.0077 s⁻¹
koff (pHsp72 [12]): 0.00079 ± 3e-05 s⁻¹
koff (unphosphorylated Hsp72 [13]): 0.00123 ± 4e-05 s⁻¹

Nc1ncnc2c1ncn2[C@@H]1O[C@H](COP(=O)(O)OP(=O)(O)O)[C@@H](O)[C@H]1O [ADP, adenosine diphosphate]
fold tighter nucleotide binding, pHsp72 vs unphosphorylated Hsp72 (pHsp72 [2]): ten times more tightly
